The values below come from ChEMBL document CHEMBL4765392, “Development of coumarine derivatives as potent anti-filovirus entry inhibitors targeting viral glycoprotein” (Eur J Med Chem, 2020).

pIC50: −log10 of the molar value.

Series [1] in a line: Inhibition of envelope glycoprotein in HIV pseudotyped Zaire Ebolavirus infected in human A549 cells assessed as reduction in virus entry measured after 48 hrs by luciferase reporter gene assay. The series is classed as cell-based. The note with it: A549, 48 h. In a few lines: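 A549 cells (5000/well, seeded 24 h prior) incubated 48 h with 3-fold serial compound dilutions premixed with HIV-backbone luciferase pseudovirions bearing EBOV GP. Entry quantified by luciferase signal, normalized to virus-alone cells. IC50 from logistic regression of dose-response curves.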
For orientation: Reporter assays use an easily measured gene product as a stand-in for the process of interest.

The nature of series [2]: Cytotoxicity against human A549 cells assessed as reduction in cell viability by Celltiter-Glo assay. The series is classed as cell-based. Put shortly: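 Low-passage A549 cells seeded at 5000/well 24 h ahead, then exposed for 48 h to 3-fold serial compound dilutions in fresh media without virus. Viability read by CellTiter-Glo luminescence and normalized to medium-only cells. CC50 from logistic regression fit of dose-response curves.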
(In general: In ATP-based viability assays light output follows the ATP content of the culture.)

The subject of series [3] is envelope glycoprotein of Zaire Ebolavirus. Description: Selectivity index, ratio of CC50 for human A549 cells to IC50 for inhibition of envelope glycoprotein in HIV pseudotyped Zaire Ebolavirus infected in human A549 cells assessed as reduction in virus entry. The series is classed as toxicity, cell-based. The note with it: read-out: Ratio CC50/IC50. Put shortly: (§1)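 IC50 wells also got HIV luciferase pseudovirions bearing MARV GP or EBOV GP, read by luciferase. CC50 wells got fresh media, read by CellTiter-Glo. Both values come from logistic dose-response fits, and the index is CC50 divided by IC50.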

Series [4] has as its system envelope glycoprotein of Marburgvirus. Description: Selectivity index, ratio of CC50 for human A549 cells to IC50 for inhibition of envelope glycoprotein in HIV pseudotyped Marburgvirus infected in human A549 cells assessed as reduction in virus entry. The series is classed as toxicity, cell-based. The note with it: read-out: Ratio CC50/IC50. In a few lines: as §1

Turning to `Cc1c(Cc2ccc(C(F)(F)F)cc2)c(=O)oc2cc(OCC(O)CN3CCC(C(N)=O)CC3)ccc12` (centres undefined), in series [1], the pIC50 (as a rule, the negative decadic logarithm of the IC50, by convention in mol/L) was 5.96. Moreover, in series [2], the CC50 (in general, the concentration that lowers cell viability or growth by half) turned out to be 89.3 µM. The selectivity ratio in series [3] came to 78.8; in series [4] it was 83.7.
In the case of `Cc1c(Cc2ccccc2C(F)(F)F)c(=O)oc2cc(OCC(O)CN3CCC(C(N)=O)CC3)ccc12` (centres undefined), the pIC50 in series [1] was 5.80. Further, the CC50 in series [2] was > 100 µM. Further, the figures for the selectivity ratio in series [3] and in series [4] were > 63.8 and 33, respectively.
For the molecule `Cc1c(Cc2ccc(OC(F)(F)F)cc2)c(=O)oc2cc(OC[C@H](O)CN3CCC(C(N)=O)CC3)ccc12`, in series [1], the pIC50 is 6.05. For the same molecule, in series [2], the CC50 is 52 µM. Moreover, the selectivity ratio in series [3] worked out at 55.7; in series [4], 36.3.
Take `Cc1c(Cc2ccccc2)c(=O)oc2cc(OCC(O)CNc3nc4ccccc4[nH]3)ccc12` (centres undefined): in series [1], the pIC50 was < 4.00. The CC50 in series [2] is > 100 µM. Also, in series [4], the selectivity ratio is 1.
Regarding `Cc1cc(F)ccc1Cc1c(C)c2ccc(OCC(O)CN3CCC(C(N)=O)CC3)cc2oc1=O` (centres undefined), in series [1], the pIC50 is 5.92. Further, in series [2], the CC50 is > 100 µM. In addition, the results for the selectivity ratio in series [3] and in series [4] were > 81.1 and 33.3, respectively.
On to `Cc1c(Cc2ccc(F)cc2)c(=O)oc2cc(OCC(O)CN3CCC(C(N)=O)CC3)ccc12` (centres undefined), for which the pIC50 in series [1] is 5.96. Also, the CC50 in series [2] was determined as 89.3 µM. The selectivity ratio in series [3] came to 78.8; in series [4], 83.7.
The matching figures for `Cc1c(Cc2ccccc2)c(=O)oc2cc(OCC(O)CNCCCO)ccc12` (centres undefined): 5.05, 53.4 µM, 6 and 6.3.
In the case of `Cc1c(Cc2ccc(-c3ccc(Cl)cc3)cc2)c(=O)oc2cc(OCC(O)CN3CCC(C(N)=O)CC3)ccc12` (centres undefined), the pIC50 in series [1] was 5.85. Moreover, the cytotoxic concentration (CC50) in series [2] worked out at 32.9 µM. Moreover, the selectivity ratio in series [3] stood at 22.9; in series [4], 31.8.
The like results for `COC(=O)c1ccc(Cc2c(C)c3ccc(OCC(O)CN4CCC(C(N)=O)CC4)cc3oc2=O)cc1` (centres undefined) were, in that order, 5.12, > 100 µM, > 13.3 and 11.
With `Cc1c(Cc2ccccc2)c(=O)oc2cc(OCC(CN3CCC(C(N)=O)CC3)Oc3ccc([N+](=O)[O-])cc3)ccc12` (centres undefined), the pIC50 in series [1] is 4.80. In addition, in series [2], the CC50 was determined as 94.8 µM. For the same molecule, the selectivity ratio stood at 5.9 in series [3] and 11.5 in series [4].
The like results for `COc1ccc(OC(COc2ccc3c(C)c(Cc4ccccc4)c(=O)oc3c2)CN2CCC(C(N)=O)CC2)cc1` (centres undefined) were, in that order, 4.98, 94.9 µM, 9.1 and 11.9.
For the molecule `Cc1c(Cc2ccc(OC(F)(F)F)cc2)c(=O)oc2cc(OC[C@@H](O)CN3CCC(C(N)=O)CC3)ccc12`, the pIC50 in series [1] was 6.15. Besides, the CC50 in series [2] was 64.9 µM. Moreover, the selectivity ratio in series [3] amounted to 92.6; in series [4] it was 46.3.
Turning to `COC(CNCCc1ccncc1)COc1ccc2c(C)c(Cc3ccccc3)c(=O)oc2c1` (centres undefined), in series [1], the pIC50 was 5.55. The CC50 in series [2] was 16.6 µM. In addition, the selectivity ratio in series [3] was found to be 5.9; in series [4], 9.6.
Take `Cc1c(Cc2cccc3ccccc23)c(=O)oc2cc(OCC(O)CN3CCC(C(N)=O)CC3)ccc12` (centres undefined): the pIC50 in series [1] was 5.82. In addition, the CC50 in series [2] amounted to 42.4 µM. Further, the results for the selectivity ratio in series [3] and in series [4] were 28.5 and 36.6, respectively.
As to `Cc1c(Cc2ccccc2)c(=O)oc2cc(OCC(O)CNCC3CC3)ccc12` (centres undefined), in series [1], the pIC50 was 5.52. Also, the CC50 in series [2] is > 100 µM. For the same molecule, the selectivity ratio was > 33.3 in series [3] and 31.6 in series [4].
For the molecule `Cc1c(Cc2ccccc2)c(=O)oc2cc(OCCCNc3nccs3)ccc12`, in series [1], the pIC50 is 4.74. Also, the CC50 in series [2] stood at 50.1 µM. The selectivity ratio in series [3] turned out to be 2.8; in series [4], 3.1.
In the case of `COc1ccc(Cc2c(C)c3ccc(OCC(O)CN4CCC(C(N)=O)CC4)cc3oc2=O)c(Br)c1` (centres undefined), the pIC50 in series [1] was 5.60. Further, the cytotoxic concentration (CC50) in series [2] stood at 44.4 µM. Also, the selectivity ratio in series [3] is 18; in series [4] it was 8.6.
Turning to `Cc1c(Cc2ccccc2)c(=O)oc2cc(OCC(CN3CCC(C(N)=O)CC3)Oc3ccc(F)cc3)ccc12` (centres undefined), the pIC50 in series [1] is 4.98. In addition, in series [2], the CC50 stood at 66.4 µM. In addition, the selectivity ratio is 6.4 in series [3] and 5.5 in series [4].
Regarding `Cc1c(Cc2ccccc2)c(=O)oc2cc(OCC(O)CNc3cc([N+](=O)[O-])ccc3O)ccc12` (centres undefined), the negative-log IC50 (pIC50) in series [1] was 4.09. Moreover, in series [2], the CC50 is > 100 µM. Moreover, the selectivity ratio in series [3] stood at 12; in series [4], 1.
As to `Cc1c(Cc2ccc(Cl)cc2)c(=O)oc2cc(OCC(O)CN3CCC(C(N)=O)CC3)ccc12` (centres undefined), the pIC50 in series [1] is 5.60. Besides, the CC50 in series [2] was found to be 40 µM. Further, the selectivity ratio is 16.3 in series [3] and 13.8 in series [4].
Take `Cc1c(Cc2ccc(OC(F)(F)F)cc2)c(=O)oc2cc(OCC(O)CNCCc3ccncc3)ccc12` (centres undefined): the pIC50 in series [1] is 5.66. In addition, the CC50 in series [2] is 14.3 µM. Besides, the selectivity ratio in series [3] came out at 6.6; in series [4] it was 10.7.
For the molecule `Cc1c(Cc2ccc(OC(F)(F)F)cc2)c(=O)oc2cc(OCC(O)CN3CCC(C(N)=O)CC3)ccc12` (centres undefined), the pIC50 in series [1] was 6.30. In addition, the CC50 in series [2] was determined as 68.2 µM. Further, the selectivity ratio in series [3] came out at 136; in series [4], 56.8.
The matching figures for `Cc1c(Cc2ccc(-c3ccccc3C#N)cc2)c(=O)oc2cc(OCC(O)CN3CCC(C(N)=O)CC3)ccc12` (centres undefined): 5.74, 33.2 µM, 17.5 and 18.2.
The like results for `Cc1noc(C)c1-c1ccc(Cc2c(C)c3ccc(OCC(O)CN4CCC(C(N)=O)CC4)cc3oc2=O)cc1` (centres undefined) were, in that order, 5.28, 36.9 µM, 7.1 and 11.4.
`Cc1c(Cc2ccccc2)c(=O)oc2cc(OCC(O)CNCCCCCCO)ccc12` (centres undefined): the pIC50 in series [1] is 6.00. Also, in series [2], the CC50 was determined as 40.3 µM. Also, the selectivity ratio in series [4] came to 16.6.
Regarding `Cc1c(Cc2ccccc2)c(=O)oc2cc(OCC(O)CNC3CCOCC3)ccc12` (centres undefined), in series [1], the pIC50 is 5.66. In addition, the CC50 in series [2] was found to be 38.2 µM. Moreover, the selectivity ratio amounted to 17.4 in series [3] and 17.1 in series [4].
For `COc1ccccc1-c1ccc(Cc2c(C)c3ccc(OCC(O)CN4CCC(C(N)=O)CC4)cc3oc2=O)cc1` (centres undefined), the pIC50 in series [1] was 5.82. Besides, in series [2], the CC50 is 91.6 µM. Further, the selectivity ratio in series [4] came out at 30.
As for `Cc1c(Cc2ccccc2)c(=O)oc2cc(OCC(O)CNc3ccccc3)ccc12` (centres undefined), the pIC50 in series [1] is < 4.00. Besides, in series [2], the CC50 is > 100 µM. Moreover, in series [4], the selectivity ratio came out at 1.
`Cc1c(Cc2ccccc2)c(=O)oc2cc(OCC(O)CNn3ccnn3)ccc12` (centres undefined): in series [1], the pIC50 was < 4.00. In addition, the CC50 in series [2] was > 100 µM. Further, the selectivity ratio in series [4] was 1.
In the case of `Cc1c(Cc2ccccc2)c(=O)oc2cc(OCC(O)CNc3ccc(Br)cc3)ccc12` (centres undefined), the pIC50 in series [1] is < 4.00. Also, in series [2], the CC50 was > 100 µM. Moreover, the selectivity ratio in series [4] came to 1.
